# High-throughput results as filed in PubChem.
# The list is not random: actives were taken first. Their share in the collection is about 3.1%.
# EWS-Fli block: EWS/Fli transcriptional activity inhibition. A673 NR0B1-luciferase reporter, viability-normalised. inhibition, % at 12.6 µM. hit rate 0.67% among 350,000. AID 651661;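 active means mean inhibition of at least 50% after viability correction, with every replicate also passing that limit; inconclusive means mean reaches 50% but only one of two replicates passes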;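 further: firefly luciferase signal divided by Alamar Blue viability fluorescence both relative to DMSO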
# Env fusion inh: blocks HIV Env-driven cell-cell fusion | HeLa-JRFL Env/CEM21 cell fusion, luciferase | inhibition, % at 12.3 µM | hit rate 1.1% among 360,000 | AID 651610;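 active means mean replicate inhibition score of at least 50 and every replicate individually at or above 50; inconclusive means only one of the two criteria met; inactive means mean below 50 and not all replicates reaching 50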;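 further: 0% = plate neutral controls and 100% = maraviroc near 300 nM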
# FGF22 binding: shifts melting point of recombinant human FGF22; recombinant FGF22 thermal shift, SYPRO orange fluorescence; percent of sucrose octasulfate shift, DMSO zero; activity (Tm shift, normalised), % at 9.99 µM; hit rate 1.5% among 340,000;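 active means mean Tm shift, scaled 0 neutral to 100 positive control, at about 1.3% or above, every replicate too, limit read from the data; inconclusive means no clear call, values can overlap the other calls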
# Target sequence (Q9HCT0 whole entry, looked up): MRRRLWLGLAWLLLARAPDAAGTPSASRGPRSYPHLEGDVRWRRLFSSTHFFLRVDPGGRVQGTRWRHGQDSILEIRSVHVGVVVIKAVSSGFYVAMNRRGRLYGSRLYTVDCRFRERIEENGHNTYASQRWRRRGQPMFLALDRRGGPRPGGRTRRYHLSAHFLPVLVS
# FN deposition inh: fibronectin deposition inhibition; AH1F fibroblasts, Alexa488-fibronectin deposition fluorescence, overnight; inhibition, % at 12.6 µM; hit rate 0.086% among 350,000; AID 743247;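 active means mean inhibition across replicates of 30% or more, regardless of how many single replicates reach that level; inconclusive means mean under 30% yet at least half of replicates reach 30%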;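 further: positive control wells lacked labelled fibronectin entirely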
#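 Assay system: AH1F fibroblast monolayer, labelled fibronectin deposition. Amount: 10000 cells per well. Also added: labelled fibronectin 24 nM. Compound: single-point pinned compound. Incubation: cell attachment 1 h, compound and FN exposure overnight. Detection: fluorescence after three HBSS washes, excitation 485 nm, emission 525 nm. Read-out: inhibition of fibronectin deposition signal.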
# PGC1a acetyl inh: PGC1a acetylation modulation, inhibitor mode; AID 651687; inhibition, % at 15.6 µM; hit rate 0.17% among 350,000; U2OS PGC1a acetylation, AlphaScreen anti-acetyl-lysine; with virally co-expressed GCN5 acetyltransferase;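 active means every replicate shows inhibition of at least 40%; inconclusive means mean inhibition at least 40% but some replicate below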;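 further: 0% = neutral control wells and 100% = positive control wells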
# PAX8 reporter: inhibitors of PAX8 transcriptional activity in RMG-I cells | RMG-I TPO-luciferase reporter, SteadyGlo, 24 h | inhibition, % at 12.6 µM | hit rate 1.2% among 360,000;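 active means mean replicate inhibition at least 60% with every replicate also reaching 60%; inconclusive means only one of the two criteria is met; inactive means mean below 60% and not all replicates reaching 60%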;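 further: luciferase light reporting Pax8 driven TPO promoter activity; plate controls were median of neutral control wells for no effect and mitoxantrone controls for full effect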
# * marks the source's active call; other numbers are inactive results; ? = inconclusive; . = not tested or not shown; [ ] = dose if it differs, or a comment.
SMILES,EWS-Fli block,Env fusion inh,FGF22 binding,FN deposition inh,PGC1a acetyl inh,PAX8 reporter
O=C(C[C@H]1CC[C@@H](NC(=O)Nc2ccc(C(F)(F)F)cc2)[C@@H](CO)O1)NCc1cc(F)cc(F)c1,-10.1,-0.4[16.7 µM],0.1,.,7.7,7.4
COc1cccc(C(=O)Nc2nc3ccccc3s2)c1,-57.9,-152.7,0.3,2.5,-9.0,-120.0
Cc1ccc(C(=O)NCc2ccccn2)cc1S(=O)(=O)N1CCCCC1,-3.4,90.2*,0.0,.,-20.8,5.8
COCCCNC(=O)CN(CCc1ccccc1)S(=O)(=O)c1ccc(C)cc1,14.3,7.2,44.0*,12.5,-10.5,3.4
C[C@@H]1CN([C@@H](C)CO)C(=O)c2cccc(NC(=O)c3ccc(-c4nccs4)cc3)c2O[C@H]1CN(C)CC1CC1,8.0,57.3*[16.7 µM],-0.1,-2.7,0.7,.
CC(=O)Nc1ccc(C(=O)Nc2nc(-c3cccnc3)cs2)cc1,-4.0,-6.4,43.3*,6.0,-18.3,-19.9
CN(C[C@H](Cc1ccccc1)N(C[C@H](Cc1ccccc1)N(CC1(c2ccccc2)CC1)N=O)N=O)N=O,8.2,98.4*,0.3,-2.2,-3.2,38.8
O=C(c1ccncc1)N1C[C@H]2[C@@H](c3ccccc31)[C@@H](CO)N2Cc1ccc(F)cc1,12.3,.,0.1,.,-2.9,28.5
Cc1ccc(S(=O)(=O)Nc2ccc3c(c2)C(=O)N([C@H](C)CO)C[C@@H](C)[C@@H](CN(C)C(=O)Nc2c(C)noc2C)O3)cc1,-0.6,20.3[16.7 µM],0.0,-3.9,3.9,6.1
CCc1ccc(CCC(=O)Nc2ccc(Cl)cc2)o1,-12.8,-13.6,-0.2,-2.2,3.2,-17.4
COc1ccc2c(c1)OC[C@H]1[C@H]2N2C(=O)c3cc(F)ccc3NC(=O)[C@@]2(C)[C@H]1c1ccccc1,1.7,-1.2,0.0,3.9,-5.8,2.1
COc1ccc(NC(=O)Nc2ccc3c(c2)CC(=O)N([C@H](C)CO)C[C@H](C)[C@H](CN(C)Cc2ccccc2)O3)cc1,-2.8,40.5[16.7 µM],-0.2,.,-18.3,11.2
COc1ccc(C2C(C(C)=O)=C(O)C(=O)N2c2nccs2)c(OC)c1 (stereo unspecified),4.8,15.8,45.5*,11.0,.,-7.4
CCCNC(=O)C[C@H]1CC[C@H]2[C@@H](COc3ccc(NC(=O)c4cc(F)cc(F)c4)cc3C(=O)N2C)O1,3.6,-4.0[16.7 µM],-0.3,.,1.6,6.0
Cc1sc2ccccc2c1CNC[C@H]1O[C@@H](n2ccc(N)nc2=O)[C@H](O)[C@@H]1O,-1.8,?,-0.1,2.4,-2.0,-8.2
C[C@H]1CN([C@@H](C)CO)C(=O)Cc2cc(NC(=O)Nc3ccc(F)cc3)ccc2O[C@H]1CN(C)Cc1ccc(Cl)c(Cl)c1,-12.3,19.5[16.7 µM],0.4,2.4,5.5,110.5*
NS(=O)(=O)c1ccc(NC(=O)COC(=O)COc2ccc(Cl)cc2)cc1,14.7,1.0,43.1*,2.4,.,10.5
NC(=O)c1sc(=S)n2c1[nH]c(=O)c1sccc12,-2.8,6.3,47.4*,-0.2,4.2,6.8
CC[C@@]1(C(=O)OC)N[C@H](CN(C)C(=O)c2ccc(C(C)(C)C)cc2)[C@@H]2C(=O)N(Cc3ccccc3)C(=O)[C@@H]21,-4.9,78.9*,0.1,7.6,.,0.5
O=C(Nc1nnc(-c2ccco2)o1)c1ccc(S(=O)(=O)N2CCCC2)cc1,5.9,-152.9,43.1*,4.1,.,2.7
COc1ccc(C=C(C(=O)c2ccccc2)C(=O)c2ccccc2)cc1,-82.6,-196.2,0.5,-2.2,.,-144.5
C[C@H](CO)N1C[C@H](C)[C@H](CN(C)C(=O)Nc2ccc(C(F)(F)F)cc2)Oc2c(NS(=O)(=O)c3ccc(F)cc3)cccc2C1=O,-4.7,57.3*[16.7 µM],0.0,.,-2.6,.
Cc1ccccc1S(=O)(=O)NCC[C@@H]1CC[C@@H](NC(=O)C2CCC2)[C@@H](CO)O1,-6.0,9.7[16.7 µM],-0.1,.,-25.2,23.1
C[C@H](CO)N1C[C@H](C)[C@H](CN(C)Cc2ccc(-c3ccccc3)cc2)Oc2c(NC(=O)c3ccc(-c4nccs4)cc3)cccc2C1=O,1.5,-0.1[16.7 µM],0.2,.,15.0,-14.3
Cc1ccc(S(=O)(=O)N(C)C[C@@H]2Oc3ccc(NC(=O)NC(C)C)cc3C(=O)N([C@H](C)CO)C[C@@H]2C)cc1,-5.4,6.4[16.7 µM],.,-13.4,-11.0,3.4
SMILES,EWS-Fli block,Env fusion inh,FGF22 binding,FN deposition inh,PGC1a acetyl inh,PAX8 reporter
C[C@H](CO)N1C[C@H](C)[C@H](CN(C)Cc2ccc3c(c2)OCO3)Oc2cc(-c3cccc(C(=O)N(C)C)c3)ccc2S1(=O)=O,-6.6,1.6[16.7 µM],0.0,.,-39.2,10.6
CC(=NNc1nc2ccccc2o1)c1cc2ccccc2cn1,27.3,28.5,0.1,9.1,.,.
CN(C)c1nc(NCc2ccccc2)nc(SCC(=O)Nc2ccc(Cl)c(Cl)c2)n1,.,57.1*,.,-9.5,-2.6,.
CC(=O)c1cccc(-c2ccnc3c2CC(C(=O)NCc2ccc(F)c(F)c2)O3)c1 (stereo unspecified),64.6*,-60.1,-0.3,-0.1,.,?
C/C=C/c1ccc([C@H]2[C@@H](CO)N3C(=O)CN(Cc4ccc(C)cc4)C[C@@H]23)cc1,.,.,.,.,-4.0,.
COc1ccc(C(O)(CCC(C)C)C(CN2CCOCC2)c2ccc(Cl)cc2)cc1 (stereo unspecified),-9.7,?,-0.5,-8.7,-18.5,23.3
O=C(CSc1nc2ccccc2c(=O)n1Cc1ccc(Cl)cc1)NCc1cccs1,30.5,69.8*,0.3,.,6.0,1.7
CCn1c(Cl)c(C=O)s/c1=N\S(=O)(=O)c1ccccc1,14.1,-42.8,0.2,50.1*,78.1*,9.6
O=C(Nc1ccc(F)cc1F)c1cccc(C(=O)Nc2ccc(F)cc2F)n1,-1.2,57.8*,0.0,.,.,-2.7
Cc1ccc(S(=O)(=O)N[C@@H]2C=C[C@H](CC(=O)NCc3ccncn3)O[C@@H]2CO)cc1,0.4,-4.0[16.7 µM],-0.2,.,4.3,0.0
CCCCCc1c(-c2ccc(OC)cc2)ncn1CCc1ccccc1OC,42.3,61.7*,0.4,-6.8,.,56.0
C[C@H]1CN([C@@H](C)CO)C(=O)Cc2cc(NS(C)(=O)=O)ccc2O[C@@H]1CN(C)C(=O)NC1CCCCC1,-5.4,5.1[16.7 µM],-0.2,.,5.2,-3.4
Cn1nc(CC(=O)Nc2ccc3c(c2)CCC3)c2ccccc2c1=O,.,78.8*,.,1.1,.,-11.0
Cc1ccc(SC[C@H](C)CN2CC[C@H](C)CCC2=O)cc1,-43.5,19.8,0.1,-7.9,-10.5,-1.6
O=S(=O)(/N=C(/Nc1nc2ccccc2s1)c1ccccc1)c1ccc(F)cc1,-71.2,-85.2,.,.,12.7,-69.8
O=C(Nc1ccccc1)N1CCCCN2[C@H](CO)[C@H](c3ccc(C#Cc4ccccc4)cc3)[C@H]2C1,63.3*,.,-1.0,2.3,-5.0,108.9*
CN(C)C(=O)C[C@H]1CC[C@H]2[C@@H](COc3ccc(NC(=O)C4CCOCC4)cc3C(=O)N2C)O1,-0.4,9.8[16.7 µM],-0.4,3.5,0.6,-12.4
COc1cccc(/C=C/C(=O)NCCc2ccc3c(c2)OCCO3)c1,57.4*,-18.7,-0.2,1.4,.,5.7
O=C1C=CN(C2OC(CO)C(O)C2O)C(=O)C1 (stereo unspecified),-9.0,65.3*,-0.2,.,.,-4.7
